From ChEMBL document CHEMBL4396943, “The tetrahydroxanthone-dimer phomoxanthone A is a strong inducer of apoptosis in cisplatin-resistant solid cancer cells” (Bioorg Med Chem, 2019) come the findings set out here.

The term IC50 denotes the concentration at which inhibition is half-maximal.

Active and inactive are the calls of the source. The rule behind the calls is not given here.

The test system of assay [1] is A2780. In words: Cell cycle arrest in human A2780 cells assessed as accumulation at G1 phase at 5 uM incubated for 24 hrs by propidium iodide staining based flow cytometry (reference value: 61.8%). Format: functional. Summed up: (§1)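 After 24 h exposure, cells washed in ice-cold PBS. About 2 million cells fixed in cold 70% ethanol at −20 °C for at least 24 h. Stained with 0.1% Triton X-100, 200 µg/ml RNase A and 20 µg/ml propidium iodide in PBS, 15 min at 37 °C in the dark. DNA content read by flow cytometry with doublet discrimination. Medium as untreated control, paclitaxel as G2/M control. Three independent experiments.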
A general note: A flow cytometer gives signals particle by particle.

Assay [2] concerns A2780. In words: Potency index, ratio of cisplatin IC50 to compound IC50 for antiproliferative activity in human A2780 cells assessed as reduction in cell viability incubated for 72 hrs by MTT assay. Format: functional. In outline:
(§2)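 Cells seeded in 96-well plates overnight, exposed 72 h to increasing concentrations. MTT (5 mg/ml) added for 15 min, formazan dissolved in DMSO, absorbance read at 544 nm with 690 nm background subtracted. IC50 is the concentration reducing signal by 50%. Three independent experiments in triplicate. CisR sublines made by weekly intermittent cisplatin exposure for 24–30 weeks.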
On the technique in general: Tetrazolium dyes change colour on reduction, which living cells bring about.

In the next assay the test system is CAL-27. The assay can be described thus: Antiproliferative activity against human CAL27 cells assessed as reduction in cell viability incubated for 72 hrs by MTT assay. Format: functional, cell-based. The note with it: CAL-27, 72 h. In outline: (§3)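 Cells seeded overnight in 96-well plates, then exposed to increasing concentrations (compound dissolved in DMSO, diluted in medium) for the stated time. MTT (5 mg/ml in PBS) added for 15 min, formazan dissolved in DMSO, absorbance read at 544 nm minus 690 nm background. IC50 = concentration giving 50% signal decrease. At least three independent experiments in triplicate.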

The test system of assay [3] is J82. The assay can be described thus: Induction of apoptosis in human J82 cells assessed as accumulation in subG1 phase at 5 uM incubated for 24 hrs by propidium iodide staining based flow cytometry relative to control. Format: functional. Summed up: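 About 100,000 cells/well plated; after one day, treated 24 h. Cells lysed in hypotonic buffer (0.1% sodium citrate, 0.1% Triton X-100, 100 µg/ml propidium iodide) and kept overnight at 4 °C in the dark. Sub-G1 fraction measured by flow cytometry. Medium as control, cisplatin as positive control.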

In assay [4] the test system is J82. In words: Induction of apoptosis in cisplatin resistant human J82 cells assessed as accumulation in subG1 phase at 5 uM incubated for 24 hrs by propidium iodide staining based flow cytometry relative to control. Format: functional. In outline: (§4)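 Cells plated in 24-well plates (about 100,000/well) for one day, then treated 24 h. Where used, caspase inhibitor Q-VD-OPh (20 µM) was added 1 h before. Cells lysed in hypotonic buffer (0.1% sodium citrate, 0.1% Triton X-100, 100 µg/ml propidium iodide) overnight at 4 °C in the dark. Sub-G1 fraction read by flow cytometry. Medium control, cisplatin positive control.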

For assay [5], the system named is A2780cisR. In words: Cell cycle arrest in human A2780cisR cells assessed as accumulation at G1 phase at 1 uM incubated for 24 hrs by propidium iodide staining based flow cytometry (reference value: 68.7%). Format: functional. Summed up:
as §1

Assay [6] has as its system A2780cisR. In words: Induction of apoptosis in human A2780cisR cells assessed as increase in activation of caspase 3/7 at 10 uM incubated for 24 hrs by hoechst 33342 staining based fluorescence microscopy (reference value: 0.8%). Format: functional.
Assay [7] relates to J82. The assay can be described thus: Cell cycle arrest in human J82 cells assessed as accumulation at G1 phase at 1 uM incubated for 24 hrs by propidium iodide staining based flow cytometry (reference value: 69.6%). Format: functional. In outline: as §1
The test system of the next assay is K562. The assay can be described thus: Antiproliferative activity against human K562 cells assessed as reduction in cell viability incubated for 72 hrs by MTT assay. Format: functional, cell-based. The note with it: K562, 72 h. In outline:
as §3

Assay [8] concerns A2780. The assay can be described thus: Induction of apoptosis in human A2780 cells assessed as accumulation in subG1 phase incubated for 24 hrs by propidium iodide staining based flow cytometry. Format: functional, cell-based. In outline: as §4
Assay [9] has as its system A2780cisR. In words: Induction of apoptosis in human A2780cisR cells assessed as depolarization of mitochondrial membrane potential at 1 uM incubated for 1 hr by TMRE staining based flow cytometry. Format: functional. Summed up:
(§5)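 Cells seeded overnight; complete medium swapped for FBS-free medium just before treatment to avoid TMRE ester cleavage. Exposure to PXA for 1 h, 2 h or 24 h. TMRE staining 20 min, cells collected by trypsinisation, ΔΨm read by flow cytometry. Medium served as negative control, 20 µM CCCP as positive control. Mean ± SEM reported.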

The next assay has as its system MDA-MB-231. In words: Potency index, ratio of cisplatin IC50 to compound IC50 for antiproliferative activity in cisplatin-resistant human MDA-MB-231 cells assessed as reduction in cell viability incubated for 72 hrs by MTT assay. Format: functional. In outline:
as §2

Assay [10] deals with A2780cisR. In words: Induction of apoptosis in human A2780cisR cells assessed as depolarization of mitochondrial membrane potential at 1 uM incubated for 2 hrs by TMRE staining based flow cytometry. Format: functional. Summed up: as §5
Assay [11] has as its system J82. In words: Induction of apoptosis in cisplatin resistant human J82 cells assessed as mitochondrial membrane potential at 1 uM incubated for 2 hrs by hoechst 33342 staining based fluorescence microscopy. Format: functional, cell-based. In outline:
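J82CisR cells exposed 2 h, then labelled with TMRE and Hoechst 33342 for 20 min. TMRE signal imaged on a high-content fluorescence imaging platform. Untreated medium control and 20 µM CCCP positive control.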

Assay [12] relates to A2780. The assay can be described thus: Induction of apoptosis in human A2780 cells assessed as increase in activation of caspase 3/7 at 10 uM incubated for 24 hrs by hoechst 33342 staining based fluorescence microscopy (reference value: 1.4%). Format: functional.
Assay [13] deals with J82. In words: Potency index, ratio of cisplatin IC50 to compound IC50 for antiproliferative activity in cisplatin resistant human J82 cells assessed as reduction in cell viability incubated for 72 hrs by MTT assay. Format: functional. Summed up: as §2
Assay [14] concerns J82. The assay can be described thus: Antiproliferative activity against human cisplatin resistant J82 cells assessed as reduction in cell viability incubated for 72 hrs by MTT assay. The note with it: J82, 72 h. Format: functional, cell-based. In outline:
as §3

In assay [15] the test system is A2780. The assay can be described thus: Induction of apoptosis in human A2780 cells assessed as increase in intracellular calcium level at 1 and 30 uM incubated for 30 mins by fluorimetry. Format: functional, cell-based. Summed up:
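Cells seeded in 96-well plates overnight, washed twice with Krebs-HEPES buffer, loaded 1 h at 37 °C in the dark with Oregon Green BAPTA-1 AM (final 3 µM) and Pluronic F-127. Buffer replaced, PXA added, fluorescence at 544 nm recorded for 30 min, with or without 1 mM extracellular Ca2+. Three experiments, mean ± SEM.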
(Calcium assays in cells follow changes in intracellular calcium, usually with a dye or a luminescent sensor.)

Assay [16] concerns A2780cisR. The assay can be described thus: Cell cycle arrest in human A2780cisR cells assessed as accumulation at G1 phase incubated for 24 hrs by propidium iodide staining based flow cytometry. Format: functional. Summed up: as §1
For assay [17], the system named is A2780. In words: Induction of apoptosis in human A2780 cells assessed as depolarization of mitochondrial membrane potential at 1 uM incubated for 2 hrs by TMRE staining based flow cytometry. Format: functional. Summed up: as §5
A further assay concerns KYSE-510. In words: Potency index, ratio of cisplatin IC50 to compound IC50 for antiproliferative activity in human KYSE-510 cells assessed as reduction in cell viability incubated for 72 hrs by MTT assay. Format: functional. In outline: as §2
Assay [18] relates to A2780cisR. In words: Induction of apoptosis in human A2780cisR cells assessed as depolarization of mitochondrial membrane potential after 24 hrs by TMRE staining based flow cytometry. Format: functional, cell-based. In outline: as §5

On to `CC(=O)OC[C@]12Oc3c(-c4ccc(O)c5c4O[C@@]4(COC(C)=O)C(=C(O)C[C@@H](C)[C@H]4OC(C)=O)C5=O)ccc(O)c3C(=O)C1=C(O)C[C@@H](C)[C@H]2OC(C)=O` [PHOMOXANTHONE A], for which the Activity worked out at 75.9% in the assay with A2780 [1]; 53% in the assay on J82 [3]; 35% in the assay with J82 [4]; 72.7% in the assay on A2780cisR [5]; 71% in the assay with A2780cisR [6]; 65% in the assay on J82 [7]. Moreover, the Activity result in the assay on A2780 [8] was “Dose-dependent effect”; in the assay on A2780cisR [9], 73%; in the assay with A2780cisR [10] it was 50%; with A2780 [12], 83%; with A2780cisR [16] it was “Dose-dependent effect”; in the assay on A2780 [17], 50%. Besides, the Activity result in the assay on A2780cisR [18] is “Dose-dependent effect”. The “Ratio IC50” value is on record as 7 with A2780 [2], 2 - 10 in the assay with MDA-MB-231, 4 with J82 [13] and 2 - 10 in the assay with KYSE-510. Further, the IC50 was found to be 5.25 µM with CAL-27, 1.86 µM with K562 and 2.04 µM in the assay on J82 [14]. In addition, the outcome with J82 [11] was inactive. Besides, in the assay with A2780 [15], the outcome was Active.
